Results on four compounds are retold here after ChEMBL document CHEMBL4732057, “Design, synthesis and biological evaluation of second-generation benzoylpiperidine derivatives as reversible monoacylglycerol lipase (MAGL) inhibitors” (Eur J Med Chem, 2021).

Assay [1] deals with T1, Monoacylglycerol lipase ABHD6 (Mus musculus) (UniProt Q8R2Y0).
T1 sequence (whole entry): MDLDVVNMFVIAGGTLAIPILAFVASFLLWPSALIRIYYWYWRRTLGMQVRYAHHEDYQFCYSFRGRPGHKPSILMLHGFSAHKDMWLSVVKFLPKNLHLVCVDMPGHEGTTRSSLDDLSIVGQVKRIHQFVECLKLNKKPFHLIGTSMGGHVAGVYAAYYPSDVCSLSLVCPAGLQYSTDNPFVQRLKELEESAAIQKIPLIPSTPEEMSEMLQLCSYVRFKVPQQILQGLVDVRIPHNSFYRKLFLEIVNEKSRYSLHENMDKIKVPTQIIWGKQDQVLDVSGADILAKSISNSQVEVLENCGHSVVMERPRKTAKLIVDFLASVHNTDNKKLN
Briefly: Inhibition of ABHD6 in mouse brain membrane up to 30 uM preincubated for 25 mins followed by TAMRA-FP labeling addition and measured after 5 mins by competitive ABPP based analysis. The format is cell membranes. Conditions: dose microM <=30, time 30.0 min. In short, it runs like this: (§1)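 Mouse brain membranes, 4 mg/mL in PBS, preincubated 25 min at 25 °C with compound at 10 µM or a range of concentrations. Labelled 5 min with TAMRA-FP at 125 nM final. Proteins resolved on 11% SDS-PAGE and scanned for fluorescence.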

Assay [2] in a line: Cytotoxicity against cancer-derived human organoids in HGSOC patient assessed as reduction in cell viability up to 100 uM measured after 96 hrs by Celltiter-glo luminescent assay. It is filed as functional, Neoplasm. The conditions noted are these: dose microM <=100. In a few lines: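 Organoids from three HGSOC patients. Tissue digested with 2 mg/mL collagenase for 30 min, embedded in BME matrix and cultured. Treated at 100 µM, with carboplatin as positive control. Viability read by CellTiter-Glo luminescence.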
In general terms: In ATP-based viability assays light output follows the ATP content of the culture.

Assay [3] addresses T2, Monoglyceride lipase (Homo sapiens) (UniProt Q99685).
T2 sequence (whole entry): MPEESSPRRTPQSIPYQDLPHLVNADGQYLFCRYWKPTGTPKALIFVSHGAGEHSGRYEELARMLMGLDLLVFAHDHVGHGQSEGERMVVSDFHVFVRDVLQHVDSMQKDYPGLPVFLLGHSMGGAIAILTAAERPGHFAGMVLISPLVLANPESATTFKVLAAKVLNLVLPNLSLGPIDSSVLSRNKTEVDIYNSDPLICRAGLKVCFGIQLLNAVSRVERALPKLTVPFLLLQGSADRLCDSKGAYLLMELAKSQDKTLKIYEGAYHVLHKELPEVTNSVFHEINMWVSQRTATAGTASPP
The assay can be described thus: Reversible inhibition of human recombinant MAGL using 4-nitrophenylacetate as substrate preincubated with enzyme for 0 to 60 mins followed by substrate addition by microplate reader assay. Conditions: time 0-60 min. In short, it runs like this: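 MAGL (11 ng/well) preincubated with compound in DMSO for 0, 30 or 60 min. Reaction then started with 4-NPA 500 µM stock, same buffer and read-out as the main assay. IC50 at each time; triplicates of two independent experiments.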

Assay [4] concerns the target T3, Lysophosphatidylserine lipase ABHD12 (Homo sapiens, UniProt Q8N2K0).
T3 sequence (Q8N2K0 whole entry): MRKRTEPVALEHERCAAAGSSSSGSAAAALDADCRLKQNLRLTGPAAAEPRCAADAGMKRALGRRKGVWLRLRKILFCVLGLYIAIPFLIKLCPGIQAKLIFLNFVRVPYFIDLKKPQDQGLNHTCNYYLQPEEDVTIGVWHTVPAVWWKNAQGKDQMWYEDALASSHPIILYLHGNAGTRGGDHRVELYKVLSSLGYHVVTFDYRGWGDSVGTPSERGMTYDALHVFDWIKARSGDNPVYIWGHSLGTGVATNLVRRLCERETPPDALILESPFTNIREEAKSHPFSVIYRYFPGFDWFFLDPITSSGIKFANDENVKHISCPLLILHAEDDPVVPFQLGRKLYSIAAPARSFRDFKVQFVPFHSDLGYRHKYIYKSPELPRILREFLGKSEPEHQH
Briefly: Inhibition of human ABHD12 expressed in HEK293 cells using [3H]2-OG as substrate preincubated for 30 mins followed by substrate addition and measured after 5 mins by liquid scintillation spectroscopy. It is filed as cell-based. In short, it runs like this:
(§2)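 Homogenate (40 µg) of HEK293 cells stably transfected with human ABHD6 or ABHD12, preincubated with compound 30 min at 37 °C in […], 0.1% BSA, pH 7.6. 2-OG 10 µM added for 5 min at 37 °C. Stopped with CHCl3:MeOH; aqueous tritium counted; blanks and nontransfected HEK293 hydrolysis subtracted. Screening at 10 µM.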

Assay [5] concerns the target T4, Lysophosphatidylserine lipase ABHD12 (Homo sapiens) (UniProt Q8N2K0).
T4 sequence (whole entry): T3 sequence (Q8N2K0 whole entry)
The assay can be described thus: Inhibition of human ABHD12 expressed in HEK293 cells using [3H]2-OG as substrate at 10 uM preincubated for 30 mins followed by substrate addition and measured after 5 mins by liquid scintillation spectroscopy. It is filed as cell-based. The conditions noted are these: time 35.0 min. In a few lines:
as §2

Assay [6] has as its target T5, Monoglyceride lipase (Mus musculus) (UniProt O35678).
T5 sequence (whole entry): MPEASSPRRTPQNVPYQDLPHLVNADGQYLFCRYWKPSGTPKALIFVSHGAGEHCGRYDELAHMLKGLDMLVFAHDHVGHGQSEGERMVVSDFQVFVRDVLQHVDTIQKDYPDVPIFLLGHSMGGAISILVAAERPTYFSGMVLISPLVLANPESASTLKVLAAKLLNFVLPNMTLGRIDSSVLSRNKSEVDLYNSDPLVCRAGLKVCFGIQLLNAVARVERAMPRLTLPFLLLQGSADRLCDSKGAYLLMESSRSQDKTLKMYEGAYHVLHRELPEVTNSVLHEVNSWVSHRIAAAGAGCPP
Briefly: Inhibition of MAGL in mouse brain membrane preincubated for 25 mins followed by TAMRA-FP labeling addition and measured after 5 mins by competitive ABPP based analysis. It is filed as cell membranes. The conditions noted are these: time 30.0 min. In a few lines: as §1

The target in assay [7] is T2, Monoglyceride lipase (Homo sapiens). The assay can be described thus: Reversible inhibition of human recombinant MAGL using 4-nitrophenylacetate as substrate at 2 uM preincubated with enzyme for 60 mins followed by 40X dilution and 15 mins later incubated with substrate by microplate reader assay. Conditions: time 75.0 min. In short, it runs like this: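 MAGL (880 ng) incubated 60 min at room temperature with compound at 2 µM in Tris pH 7.2, then diluted 40-fold in buffer. After 15 min, 4-NPA 500 µM stock added and activity read as in the main assay. Compared with 2000 nM and 50 nM undiluted; triplicates of two experiments.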

The target in assay [8] is T6, Monoglyceride lipase (Homo sapiens, UniProt Q99685).
T6 sequence (Q99685 whole entry): T2 sequence (whole entry)
Briefly: Inhibition of human recombinant MAGL using 4-nitrophenylacetate as substrate incubated for 30 mins by microplate reader assay. In short, it runs like this: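 Human recombinant MAGL, 11 ng/well, in 10 mM Tris pH 7.2 with 1 mM EDTA and 0.1 mg/mL BSA, at room temperature. 4-NPA 133.3 µM stock added; enzyme added last. Absorbance at 405 nm after 30 min, minus a no-enzyme blank for each concentration. Sigmoidal fit; duplicates of three independent experiments.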

For assay [9], the target named is T6, Monoglyceride lipase. The assay can be described thus: Competitive inhibition of human recombinant MAGL using varying concentration of 4-nitrophenylacetate as substrate incubated for 30 mins by microplate reader assay. In short, it runs like this: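 MAGL 11 ng/well; 4-nitrophenol absorbance recorded. Data fitted by the mixed-model inhibition fit to give Ki.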

Broadly, the inhibition is the share of the control response that was lost under treatment. The term IC50 denotes the concentration needed to halve the response being measured. The term Ki denotes the equilibrium dissociation constant of an inhibitor or competing ligand from its target.

Active and inactive are the calls of the source. No cut-off for these calls is given here.

In the case of `O=C(c1ccc(Sc2ccccc2)cc1)C1CCN(C(=O)c2cc(O)ccc2F)CC1`, the inhibition result in [1] is “inactive”. The “inhibition (INH)” value in assay [2] was 42%. Moreover, the inhibition entry in assay [3] and in assay [7] was “Active” in each case. For the same compound, the IC50 is > 10000 nM in [4] and 30 nM in assay [8]. Besides, the inhibition is 26% in [5] and “Dose-dependent effect” in [6]. Further, the Ki in [9] was 27 nM.
For `O=C(c1ccc(Cc2ccccc2)cc1)C1CCN(C(=O)c2cc(O)ccc2F)CC1`, the inhibition result in assay [1] was “inactive”. In addition, the “inhibition (INH)” value in assay [2] came to 42%. Moreover, the inhibition entry in assay [3] and in assay [7] was “Active” throughout. Moreover, the half-maximal inhibitory concentration (IC50) in assay [4] is > 10000 nM; in assay [8], 49 nM. The figures for the inhibition in [5] and in assay [6] were 20% and “Dose-dependent effect”, respectively. The Ki in [9] came out at 37 nM.
As for `O=C(c1ccc(Cc2ccccc2)cc1)C1CCN(C(=O)c2cc(O)c(F)cc2F)CC1`, the inhibition result in assay [1] was “inactive”. Further, in assay [2], the “inhibition (INH)” value was determined as 18%. Moreover, the inhibition result in assay [3] and in assay [7] was “Active” each time. The values for the IC50 in assay [4] and in assay [8] were > 10000 nM and 36 nM, respectively. The inhibition is 28% in assay [5] and “Dose-dependent effect” in assay [6]. Further, the Ki in [9] was 30 nM.
Take `O=C(c1ccc(Sc2ccccc2)cc1)C1CCN(C(=O)c2cc(O)c(F)cc2F)CC1`: in assay [1], the inhibition result is “inactive”. Also, the “inhibition (INH)” value in [2] was found to be 42%. Also, the inhibition result in assay [3] and in assay [7] was “Active” throughout. Also, the figures for the IC50 in assay [4] and in [8] were > 10000 nM and 18 nM, respectively. Also, the inhibition in [5] was 27%; in assay [6], “Dose-dependent effect”. Further, the Ki in [9] was 11 nM.
